In ChEMBL document CHEMBL1121923, “N2- and C-7 substituted actinomycin D analogues: synthesis, DNA-binding affinity, and biochemical and biological properties. Structure-activity relationship” (J Med Chem, 1981):
In brackets after ≈: the same amount, converted by molar mass.

Key:
CCRF-CEM = test: In vitro antitumor activity against human lymphoblastic leukemia cells.; format: functional; settings: read-out: ID50 (the source's name)
Outline: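 Human lymphoblastic leukemia CCRF-CEM cells grown in suspension culture; growth inhibition in vitro; ID50 (ng/mL) reported as the 50% inhibitory dose.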

P388 [1] = test: Percent of increased life span of P388 cells implanted CDF1 male mice; format: functional, Mus musculus
Outline: (§1)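 CDF1 male mice, groups of seven, given 10^6 P388 cells ip on day 0; drug ip in 5% DMSO–saline on days 1, 5 and 9; controls received vehicle; range of doses tested, optimal nontoxic dose listed; median survival time; %ILS = (treated − control)/control × 100; average of two or more experiments.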

P388 [2] = test: Optimal dose for antitumor activity was measured in P388 cells of CDF1 male mice in vivo; Highest dose tested; format: functional, Mus musculus; outline: as §1
P388 [3] = test: Median survival time of the P388 cells implanted CDF1 male mice in vivo; format: functional, Mus musculus; outline: as §1
P388 [4] = test: Concentration required for 50% inhibition of incorporation of labeled uridine by P388 cells for the synthesis of RNA (in vitro); format: functional; settings: Mus musculus, read-out: ED50 (the source's name)
P388 [5] = test: Concentration required for 50% inhibition of incorporation of labeled thymidine by p388 cells for synthesis of DNA (in vitro); format: functional; settings: Mus musculus, read-out: ED50 (the source's name)
Calf thymus DNA [6] = test: Apparent number of binding sites per base pairs in DNA; Not measurable; format: nucleic-acid assay; settings: Bos taurus
Outline: (§2)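 Calf thymus DNA; spectral titration; binding isotherms in 0.01 M phosphate buffer, pH 7.0, 20 °C; Kapp (per base pair) and Bapp (drug binding sites per base pair) taken from Scatchard plot.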

Calf thymus DNA [7] = test: Apparent binding constant against calf thymus DNA-drug complex; Not measurable; format: nucleic-acid assay; settings: Bos taurus; outline: as §2
P388 [8] = test: Concentration required for 50% inhibition of incorporation of labeled uridine by P388 cells for the synthesis of RNA (in vitro); e indicates values are high and variable; format: functional, cell-based; settings: Mus musculus
P388 [9] = test: Concentration required for 50% inhibition of incorporation of labeled thymidine by p388 cells for synthesis of DNA (in vitro); e indicates values are high and variable; format: functional, cell-based; settings: Mus musculus
Calf thymus DNA [10] = test: Apparent binding constant calf thymus DNA-drug complex; format: nucleic-acid assay; settings: Bos taurus; outline: as §2

Structure (SMILES)	IC50 (CCRF-CEM)	ILS (P388 [1])	Highest dose tested (P388 [2])	MST (P388 [3])	EC50 (P388 [4])	EC50 (P388 [5])	Bapp (Calf thymus DNA [6])	K app (Calf thymus DNA [7])	ED50 (P388 [8])	ED50 (P388 [9])	K app (Calf thymus DNA [10])
CCCCCCNc1c(C(=O)N[C@@H]2C(=O)N[C@H](C(C)C)C(=O)N3CCC[C@H]3C(=O)N(C)CC(=O)N(C)[C@@H](C(C)C)C(=O)O[C@@H]2C)c2nc3c(C(=O)N[C@@H]4C(=O)N[C@H](C(C)C)C(=O)N5CCC[C@H]5C(=O)N(C)CC(=O)N(C)[C@@H](C(C)C)C(=O)O[C@@H]4C)ccc(C)c3oc-2c(C)c1=O	3 µg/mL (≈ 2.24 µM)	0%	1.2 mg/kg	11 days	–	–	–	–	–	–	–
Cc1c2oc3c(C)ccc(C(=O)N[C@@H]4C(=O)N[C@H](C(C)C)C(=O)N5CCC[C@H]5C(=O)N(C)CC(=O)N(C)[C@@H](C(C)C)C(=O)O[C@@H]4C)c3nc-2c(C(=O)N[C@@H]2C(=O)N[C@H](C(C)C)C(=O)N3CCC[C@H]3C(=O)N(C)CC(=O)N(C)[C@@H](C(C)C)C(=O)O[C@@H]2C)c(NCCCCN)c1=O	0.6 µg/mL (≈ 0.452 µM)	109%	1.8 mg/kg	23 days	346 nM	3300 nM	–	–	–	–	–
CCCCCCCOc1cc(C(=O)N[C@@H]2C(=O)N[C@H](C(C)C)C(=O)N3CCC[C@H]3C(=O)N(C)CC(=O)N(C)[C@@H](C(C)C)C(=O)O[C@@H]2C)c2nc3c(C(=O)N[C@@H]4C(=O)N[C@H](C(C)C)C(=O)N5CCC[C@H]5C(=O)N(C)CC(=O)N(C)[C@@H](C(C)C)C(=O)O[C@@H]4C)c(N)c(=O)c(C)c-3oc2c1C	3 µg/mL (≈ 2.19 µM)	24%	0.9 mg/kg	13 days	–	–	–	–	–	–	–
CCCCCCOc1cc(C(=O)N[C@@H]2C(=O)N[C@H](C(C)C)C(=O)N3CCC[C@@H]3C(=O)N(C)CC(=O)N(C)[C@@H](C(C)C)C(=O)O[C@@H]2C)c2nc3c(C(=O)N[C@H]4C(=O)N[C@@H](C(C)C)C(=O)N5CCC[C@H]5C(=O)N(C)CC(=O)N(C)[C@H](C(C)C)C(=O)O[C@H]4C)c(N)c(=O)c(C)c-3oc2c1C	–	–	–	–	–	–	Not measurable	Not measurable	High and variable values	High and variable values	–
Cc1c2oc3c(C)c(OC(=O)c4ccc5ccccc5c4)cc(C(=O)N[C@@H]4C(=O)N[C@H](C(C)C)C(=O)N5CCC[C@@H]5C(=O)N(C)CC(=O)N(C)[C@@H](C(C)C)C(=O)O[C@@H]4C)c3nc-2c(C(=O)N[C@H]2C(=O)N[C@@H](C(C)C)C(=O)N3CCC[C@H]3C(=O)N(C)CC(=O)N(C)[C@H](C(C)C)C(=O)O[C@H]2C)c(N)c1=O	–	–	–	–	–	–	Not measurable	Not measurable	High and variable values	High and variable values	–
Cc1c2oc3c(C)c(OC(=O)C45CC6CC(CC(C6)C4)C5)cc(C(=O)N[C@@H]4C(=O)N[C@H](C(C)C)C(=O)N5CCC[C@@H]5C(=O)N(C)CC(=O)N(C)[C@@H](C(C)C)C(=O)O[C@@H]4C)c3nc-2c(C(=O)N[C@H]2C(=O)N[C@@H](C(C)C)C(=O)N3CCC[C@H]3C(=O)N(C)CC(=O)N(C)[C@H](C(C)C)C(=O)O[C@H]2C)c(N)c1=O	–	–	–	–	–	–	Not measurable	Not measurable	–	–	–
CCCCCNc1c(C(=O)N[C@@H]2C(=O)N[C@H](C(C)C)C(=O)N3CCC[C@H]3C(=O)N(C)CC(=O)N(C)[C@@H](C(C)C)C(=O)O[C@@H]2C)c2nc3c(C(=O)N[C@@H]4C(=O)N[C@H](C(C)C)C(=O)N5CCC[C@H]5C(=O)N(C)CC(=O)N(C)[C@@H](C(C)C)C(=O)O[C@@H]4C)ccc(C)c3oc-2c(C)c1=O	1.6 µg/mL (≈ 1.21 µM)	18%	1.15 mg/kg	13 days	–	–	–	–	–	–	–
Cc1c2oc3c(C)ccc(C(=O)N[C@@H]4C(=O)N[C@H](C(C)C)C(=O)N5CCC[C@H]5C(=O)N(C)CC(=O)N(C)[C@@H](C(C)C)C(=O)O[C@@H]4C)c3nc-2c(C(=O)N[C@@H]2C(=O)N[C@H](C(C)C)C(=O)N3CCC[C@H]3C(=O)N(C)CC(=O)N(C)[C@@H](C(C)C)C(=O)O[C@@H]2C)c(NCCCCCN)c1=O	0.85 µg/mL (≈ 0.634 µM)	64%	1.8 mg/kg	18 days	460 nM	> 4600 nM	–	–	–	–	–
CCCCCCOc1cc(C(=O)N[C@@H]2C(=O)N[C@H](C(C)C)C(=O)N3CCC[C@H]3C(=O)N(C)CC(=O)N(C)[C@@H](C(C)C)C(=O)O[C@@H]2C)c2nc3c(C(=O)N[C@@H]4C(=O)N[C@H](C(C)C)C(=O)N5CCC[C@H]5C(=O)N(C)CC(=O)N(C)[C@@H](C(C)C)C(=O)O[C@@H]4C)c(N)c(=O)c(C)c-3oc2c1C	2.5 µg/mL (≈ 1.84 µM)	24%	0.9 mg/kg	13 days	–	–	–	–	–	–	–
Cc1c2oc3c(C)c(OCc4ccc([N+](=O)[O-])cc4)cc(C(=O)N[C@@H]4C(=O)N[C@H](C(C)C)C(=O)N5CCC[C@@H]5C(=O)N(C)CC(=O)N(C)[C@@H](C(C)C)C(=O)O[C@@H]4C)c3nc-2c(C(=O)N[C@H]2C(=O)N[C@@H](C(C)C)C(=O)N3CCC[C@H]3C(=O)N(C)CC(=O)N(C)[C@H](C(C)C)C(=O)O[C@H]2C)c(N)c1=O	–	–	–	–	–	–	Not measurable	–	High and variable values	High and variable values	100000 M⁻¹
CCCCCCCCCNc1c(C(=O)N[C@@H]2C(=O)N[C@H](C(C)C)C(=O)N3CCC[C@H]3C(=O)N(C)CC(=O)N(C)[C@@H](C(C)C)C(=O)O[C@@H]2C)c2nc3c(C(=O)N[C@@H]4C(=O)N[C@H](C(C)C)C(=O)N5CCC[C@H]5C(=O)N(C)CC(=O)N(C)[C@@H](C(C)C)C(=O)O[C@@H]4C)ccc(C)c3oc-2c(C)c1=O	11 µg/mL (≈ 7.96 µM)	–	1.8 mg/kg	10 days	–	–	–	–	–	–	–
Cc1c2oc3c(C)c(OC(=O)c4ccccc4)cc(C(=O)N[C@@H]4C(=O)N[C@H](C(C)C)C(=O)N5CCC[C@@H]5C(=O)N(C)CC(=O)N(C)[C@@H](C(C)C)C(=O)O[C@@H]4C)c3nc-2c(C(=O)N[C@H]2C(=O)N[C@@H](C(C)C)C(=O)N3CCC[C@H]3C(=O)N(C)CC(=O)N(C)[C@H](C(C)C)C(=O)O[C@H]2C)c(N)c1=O	–	–	–	–	–	–	Not measurable	Not measurable	High and variable values	High and variable values	–
CCCCCCCCCCCNc1c(C(=O)N[C@@H]2C(=O)N[C@H](C(C)C)C(=O)N3CCC[C@H]3C(=O)N(C)CC(=O)N(C)[C@@H](C(C)C)C(=O)O[C@@H]2C)c2nc3c(C(=O)N[C@@H]4C(=O)N[C@H](C(C)C)C(=O)N5CCC[C@H]5C(=O)N(C)CC(=O)N(C)[C@@H](C(C)C)C(=O)O[C@@H]4C)ccc(C)c3oc-2c(C)c1=O	> 15 µg/mL	–	1.15 mg/kg	10 days	–	–	–	–	–	–	–
CCCCCCCOc1cc(C(=O)N[C@@H]2C(=O)N[C@H](C(C)C)C(=O)N3CCC[C@@H]3C(=O)N(C)CC(=O)N(C)[C@@H](C(C)C)C(=O)O[C@@H]2C)c2nc3c(C(=O)N[C@H]4C(=O)N[C@@H](C(C)C)C(=O)N5CCC[C@H]5C(=O)N(C)CC(=O)N(C)[C@H](C(C)C)C(=O)O[C@H]4C)c(N)c(=O)c(C)c-3oc2c1C	–	–	–	–	–	–	Not measurable	Not measurable	High and variable values	High and variable values	–
Cc1c2oc3c(C)c(OCc4ccc(Cl)cc4)cc(C(=O)N[C@@H]4C(=O)N[C@H](C(C)C)C(=O)N5CCC[C@@H]5C(=O)N(C)CC(=O)N(C)[C@@H](C(C)C)C(=O)O[C@@H]4C)c3nc-2c(C(=O)N[C@H]2C(=O)N[C@@H](C(C)C)C(=O)N3CCC[C@H]3C(=O)N(C)CC(=O)N(C)[C@H](C(C)C)C(=O)O[C@H]2C)c(N)c1=O	–	–	–	–	–	–	Not measurable	–	High and variable values	High and variable values	100000 M⁻¹
